Assay results pooled from the literature.
Compare with care: the assays were run in different laboratories.
Target: Ribosomal protein S6 kinase beta-1 (RPS6KB1, Homo sapiens, UniProt P23443)

| SMILES | observed | technique | concentration | remaining binding [%] |
| --- | --- | --- | --- | --- |
| O=C(c1ccc(Nc2ncc(Cl)c(-c3cc4ccccc4s3)n2)cc1)N1CCC(N2CCCC2)CC1 | binding | competition with immobilised ligand | 1 µM | 37 |
| CNC(=O)c1ccc(Nc2ncc(C(F)(F)F)c(NCc3nccnc3N(C)S(C)(=O)=O)n2)cc1 | cell-free assay | competition with immobilised ligand | 0.1 µM | 96 |
| CCN1CCN(Cc2ccc(C(=O)Nc3ccc(C)c(Oc4ccc5c(c4)CC(=O)N5)c3)cc2C(F)(F)F)CC1 | binding | competition with immobilised ligand | 1 µM | 100 |
| O=C(NCC1CCOCC1)c1n[nH]cc1NC(=O)c1c(F)cccc1F | binding | competition with immobilised ligand | 1 µM | 87 |
| O=C(NCCCN1CCOCC1)c1ccc(Nc2nccc(-c3cc4ccccc4s3)n2)cc1 | binding | competition with immobilised ligand | 1 µM | 92 |
| CN(C)C(=O)Cn1cc(-c2nc([C@@](C)(c3ccc(-c4cnc(N)nc4)cc3)C3CC3)no2)cn1 | cell-free assay | competition with immobilised ligand | 1 µM | 83 |
| c1cncc(-c2cccc(Nc3nccc(NC4CCCCC4)n3)c2)c1 | binding | competition with immobilised ligand | 10 µM | 64 |
| O=C(NC[C@@H]1[C@H]2CN(C(=O)OCc3cc(C(F)(F)F)cc(C(F)(F)F)c3)C[C@@H]12)c1ccc2[nH]nnc2c1 | cell-free assay | competition with immobilised ligand | 1 µM | 86 |
| C[C@H]1CCN(c2nccc(-c3cnn4ncccc34)n2)C1 | binding |  | 1 µM | 81 |
| O=C(O)c1cc(-c2ccc(C3CCNCC3)cc2)c2ccc(-c3ccc(C(F)(F)F)cc3)cc2c1 | cell-free assay | competition with immobilised ligand | 1 µM | 100 |
| N[C@H]1CCN(c2nccc(-c3cnn4ncccc34)n2)C1 | binding |  | 1 µM | 100 |
| COc1ncc2cc3ccccc3nc2c1C#N | cell-free assay | competition with immobilised ligand | 5 µM | 100 |
| CC1CCCN1c1nccc(-c2cnn3ncccc23)n1 (centres unmarked) | binding |  | 1 µM | 100 |
| CCCOc1ccc([C@H]2[C@H](C(=O)O)[C@@H](c3ccc4c(c3)OCO4)CN2CC(=O)Nc2c(CC)cccc2CC)cc1 | cell-free assay | competition with immobilised ligand | 1 µM | 76 |
| F[C@@H]1CCN(c2nccc(-c3cnn4ncccc34)n2)C1 | binding |  | 1 µM | 100 |
| Cc1c(C(=O)O)cc(-c2ccc(C3CCNCC3)cc2)c2ccc(-c3ccc(C(F)(F)F)cc3)cc12 | binding | competition with immobilised ligand | 1 µM | 100 |
| CN(C)c1ncc(F)c(-c2cnn3ncccc23)n1 | binding |  | 1 µM | 78 |
| Cc1cnc(Nc2ccc(C(=O)N3CCC(N4CCCC4)CC3)cc2)nc1-c1cc2ccccc2s1 | binding | competition with immobilised ligand | 1 µM | 36 |
| Cc1cnn2ncc(-c3ccnc(N(C)C)n3)c2c1 | binding |  | 1 µM | 82 |
| COc1cnc(Nc2cccc(S(N)(=O)=O)c2)nc1N1CCN(c2ccccc2)CC1 | binding | competition with immobilised ligand | 1 µM | 94 |
